The IC50 is the concentration needed to halve the response being measured. The low end stands for greater potency in that assay, the high end for weaker potency in that assay. The term pKa denotes the pH at which an ionisable group is half protonated.

Each structure is given as a SMILES string. “And” between values parts separate entries of the source, which are not always exact repeats. Identical values can stand only once. Counter-ions that a name gives are not always drawn.

Our source for the IC50 and pKa values is ChEMBL document CHEMBL1154474, “Pharmacophore based discovery of potential antimalarial agent targeting haem detoxification pathway” (Eur J Med Chem, 2008).

The test system of data set [1] is Plasmodium falciparum. In words: Antimalarial activity against chloroquine-resistant Plasmodium falciparum K1 after 48 hrs by [G-3H]hypoxanthine uptake. Type of data set: functional, organism-based. To be noted: K1, 48 h.
Data set [2] concerns Plasmodium falciparum. In words: Antimalarial activity against chloroquine-resistant Plasmodium falciparum K1. Type of data set: functional, organism-based.
Data set [3] has as its system Plasmodium falciparum. Briefly: Antimalarial activity against chloroquine and pyrimethamine-resistant Plasmodium falciparum K1 after 24 hrs by [3H]hypoxanthine uptake. Type of data set: functional, organism-based.
In data set [4] the test system is Plasmodium falciparum. Briefly: Antimalarial activity against chloroquine-resistant Plasmodium falciparum K1 by [3H]hypoxanthine uptake. Type of data set: functional, organism-based.
For data set [5], the system named is Plasmodium falciparum. Briefly: Antimalarial activity against chloroquine-resistant Plasmodium falciparum K1 after 72 hrs. Type of data set: functional, organism-based. The note with it: K1, 72 h.
The nature of data set [6]: Ionisation constant for the compound. Type of data set: physicochemical. In a few lines: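 Spectrophotometric pKa determination on a UV spectrometer, with measurements in buffers from pH 5.8 to 11.2 and in 0.1 M NaOH and 0.1 M HCl. The pH 5.8–8.0 buffers were made from 0.1 M KH2PO4/K2HPO4, and the pH 8.4–11.2 buffers from 0.1 M glycine with 0.1 M NaOH. Two constants (pKa1, pKa2) were reported.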

In turn, `CCN(CC)Cc1cc(Nc2ccncc2)ccc1O` had an IC50 in the data set on Plasmodium falciparum [1] of 1300 nM.
Same read-out and setting: the value for `C=C[C@@H]1CN2CC[C@@H]1C[C@H]2[C@H](O)c1ccnc2ccccc12` was 56.2 nM.
Take `CCN(CC)Cc1cc(Nc2ccnc3cc(Cl)ccc23)cc(-c2ccc(Cl)cc2)c1` [DEHYDROXY TEBAQUINE]: half-maximal inhibition with Plasmodium falciparum [1] (IC50) required 69.3 nM.
On the same count and under the same terms, the value for `C=C[C@@H]1CN2CC[C@@H]1C[C@@H]2[C@@H](O)c1ccnc2ccccc12` was 90.6 nM.
`CN(C)CCCN1c2ccc(NCc3cnc[nH]3)cc2Sc2ccc(Cl)cc21` yielded an IC50 with Plasmodium falciparum [2] of 1800 nM.
`CS(=O)(=O)Nc1ccc(Nc2c3ccccc3nc3cc(Cl)ccc23)cc1` gave an IC50 in the data set with Plasmodium falciparum [3] (Plasmodium falciparum, K1) of 1000 nM.
Consider `CS(=O)(=O)Nc1ccc(Nc2c3ccc(Cl)cc3nc3cc(Cl)ccc23)cc1`, for which the IC50 in the data set on Plasmodium falciparum [3] (Plasmodium falciparum, K1) was found to be 350 nM.
`N=C(N)c1ccc(/C=C/c2ccc(C(=N)N)cc2)cc1` [STILBAMIDINE] showed an IC50 with Plasmodium falciparum [4] of 27 nM.
The molecule `CC(C)(C)NCc1cc(Nc2ccnc3cc(Cl)ccc23)cc(-c2ccc(Cl)cc2)c1O` [TEBUQUINE] yielded an IC50 in the data set with Plasmodium falciparum [1] of 13 nM.
`C[n+]1c2ccccc2cc2[nH]c3c([N+](=O)[O-])cccc3c21` gave an IC50 with Plasmodium falciparum [2] of 6300 nM.
In turn, `CN(C)CCCC(=O)Nc1ccc2c(c1)Sc1ccc(Cl)cc1N2C` gave an IC50 with Plasmodium falciparum [2] of 7000 nM.
On the same count and under the same terms, as for `CN(C)CCCC(=O)Nc1ccc2c(c1)Sc1ccc(Cl)cc1N2CCCN(C)C`, the figure is 2000 nM.
The same measure, in the same setting: the value for `CN(C)CCCN(C)CCCN1c2ccccc2Sc2ccccc21` was 1000 nM.
In the data set with Plasmodium falciparum [1], `CCN(CC)CCCC(C)NC1=CC=NCC1` (centres undefined) yielded an IC50 of 15100 nM.
In the data set with Plasmodium falciparum [3] (Plasmodium falciparum, K1), `CN(C)c1ccc(Nc2c3ccccc3nc3cc(Cl)ccc23)cc1` showed an IC50 of 1100 nM.
In the case of `CC(c1cc(C(F)(F)F)nc2c(C(F)(F)F)cccc12)C1CCCCN1` (centres undefined), the IC50 in the data set with Plasmodium falciparum [1] was found to be 9.4 nM.
`N=C(N)c1ccc(/N=N/Nc2ccc(C(=N)N)cc2)cc1` [DIMINAZENE]: the IC50 in the data set with Plasmodium falciparum [4] was found to be 190 nM.
In turn, `CN(CCCNc1nc2ccc(Cl)cc2n2cccc12)CCCNc1nc2ccc(Cl)cc2n2cccc12` showed a 50% inhibitory concentration (IC50) in the data set with Plasmodium falciparum [2] of 280 nM.
Still for that read-out and setting: the value for `CN(C)CCCN(CCCN(C)C)CCCN1c2ccccc2Sc2ccc(Cl)cc21` was 420 nM.
Molecule `NCc1cc(Cc2ccnc3cc(Cl)ccc23)ccc1O` had an IC50 in the data set with Plasmodium falciparum [1] of 166 nM.
As for `CN(C)c1ccc(Nc2c3ccccc3nc3cc(N)ccc23)cc1`, the IC50 in the data set with Plasmodium falciparum [3] was 800 nM and 350 nM.
In turn, `C[n+]1c2ccccc2cc2[n-]c3ccccc3c21` [CRYPTOLEPINE HYDROCHLORIDE] gave an IC50 with Plasmodium falciparum [2] of 100000 nM.
`O=C1CC(c2ccc(Cl)cc2Cl)CC2Sc3ccc(Cl)cc3C(=O)C12` (centres undefined) registered an IC50 in the data set on Plasmodium falciparum [5] of 16 nM.
The molecule `CCNCc1cc(Cc2ccnc3cc(Cl)ccc23)ccc1O` gave an IC50 in the data set on Plasmodium falciparum [1] of 38.8 nM.
`C[n+]1c2ccc(Cl)c(Cl)c2cc2[nH]c3ccccc3c21` came in with an IC50 in the data set on Plasmodium falciparum [2] of 440 nM.
Still for that read-out and setting: the value for `C[n+]1c2ccc(Br)cc2cc2[nH]c3ccc([N+](=O)[O-])cc3c21` was 100000 nM.
`CNc1ccc(Nc2c3ccccc3nc3cc(Cl)ccc23)cc1` registered a half-maximal inhibitory concentration (IC50) in the data set with Plasmodium falciparum [3] (Plasmodium falciparum, K1) of 1200 nM.
`O=C1CC(c2ccc(C(F)(F)F)cc2)CC2C1C(=O)c1cc(Cl)ccc1N2O` (centres undefined) had an IC50 in the data set on Plasmodium falciparum [5] of 400 nM.
On the same count and under the same terms, the value for `CN(C)CCC/N=C1\CC(c2ccc(Cl)cc2Cl)CC2Nc3ccc(Cl)cc3C(=O)C12` (centres undefined) was 9.5 nM.
The molecule `Oc1ccc(Nc2ccnc3cc(Cl)ccc23)cc1` registered an IC50 in the data set on Plasmodium falciparum [1] of 2300 nM.
Still for that read-out and setting: the value for `CC(C)(C)NCc1cc(Cc2ccnc3cc(Cl)ccc23)ccc1O` was 9.1 nM; that for `CCN(CC)Cc1cc(Nc2ccnc3cc(Cl)ccc23)cc(-c2ccc(Cl)cc2)c1F` was 69 nM.
`CCN(CC)CCCC(C)Nc1cc(CCCCCCCCCCCCc2cc(NC(C)CCCN(CC)CC)c3ccccc3n2)nc2ccccc12` (centres undefined) yielded a half-inhibitory concentration (IC50) in the data set on Plasmodium falciparum [2] of 16 nM.
The molecule `CCOc1ccc(/C=C/C(=N\NC(=O)c2cccnc2)c2ccc(O)cc2)cc1OC` gave a pKa in data set [6] of 6.87.
Molecule `C[n+]1c2ccccc2c(C(=O)O)c2[nH]c3ccc(Br)cc3c21` gave an IC50 in the data set with Plasmodium falciparum [2] of 260 nM.
`CCN(CC)CCCC(C)Nc1cc(CCCCCCCCCCc2cc(NC(C)CCCN(CC)CC)c3ccccc3n2)nc2ccccc12` (centres undefined): in the data set with Plasmodium falciparum [2], half-maximal inhibition (IC50) was put at 17 nM.
For the molecule `CCN(CC)Cc1cc(Cc2ccnc3cc(Cl)ccc23)ccc1O`, in the data set on Plasmodium falciparum [1], the 50% inhibitory concentration (IC50) is 18 nM.
The same measure, in the same setting: as for `CC(CCCN)Nc1ccnc2cc(Cl)ccc12` (centres undefined) [BIDESETHYL CHLOROQUINE], the figure is 1340 nM.
`C[n+]1c2ccccc2cc2[nH]c3cc([N+](=O)[O-])cc([N+](=O)[O-])c3c21` displayed an IC50 in the data set on Plasmodium falciparum [2] of 650 nM.
`Oc1c(CN2CCCC2)cc(Nc2c3ccccc3nc3cc(Cl)ccc23)cc1CN1CCCC1` registered an IC50 in the data set with Plasmodium falciparum [1] of 9.1 nM.
For `C=CC1CN2CCC1C[C@@H]2[C@@H](O)c1ccnc2ccc(OC)cc12` (single isomer, unassigned) [QUINIDINE], inhibition with Plasmodium falciparum [1] was half-maximal at 51 nM (IC50).
`N=C(N)c1ccc(OCCCOc2ccc(C(=N)N)cc2)cc1` [PROPAMIDINE] showed an IC50 in the data set on Plasmodium falciparum [4] of 5.6 nM.
In the data set on Plasmodium falciparum [1], `C=CC1CN2CCC1C[C@H]2[C@H](O)c1ccnc2ccc(OC)cc12` (single isomer, unassigned) [QUININE] displayed an IC50 of 81 nM.
Still for that read-out and setting: as for `Oc1ccc(Cc2ccnc3cc(Cl)ccc23)cc1CN1CCCC1`, the figure is 11.5 nM; as for `CC(CCCN1CCCC1)Nc1ccnc2cc(Cl)ccc12` (centres undefined) [Chloroquine-pyrolidinyl], 89.6 nM.
In the data set with Plasmodium falciparum [3] (Plasmodium falciparum, K1), `NS(=O)(=O)c1ccc(Nc2c3ccc(Cl)cc3nc3cc(Cl)ccc23)cc1` had an IC50 of 620 nM.
`C[n+]1c2ccc(Cl)cc2cc2[nH]c3cc(Cl)ccc3c21` gave a 50% inhibitory concentration (IC50) with Plasmodium falciparum [2] of 45 nM.
Turning to `CCN(CC)CCCC(C)Nc1c2ccc(Cl)cc2nc2ccc(OC)cc12` (centres undefined) [QUINACRINE], the midpoint of inhibition in the data set on Plasmodium falciparum [1], the IC50, lay at 43 nM.
For `CCCCN(CCCC)CCC(C)c1cc2c(Cl)cc(Cl)cc2c2cc(C(F)(F)F)ccc12` (centres undefined), half-maximal inhibition with Plasmodium falciparum [1] (IC50) required 2.8 nM.
